Tests used:
[1] = target: Tyrosine-protein kinase Srms (Homo sapiens) (UniProt Q9H3Y6); test: Inhibition of SRMS at 1 uM
Procedure, shortened: (§1)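 Kinase selectivity panel reported as percent inhibition of each kinase at a single test-compound concentration. Values are means of at least two experiments.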

[2] = target: Proto-oncogene tyrosine-protein kinase Src (Homo sapiens) (UniProt P12931); test: Inhibition of SRC at 1 uM; procedure, shortened: as §1
[3] = target: T1, Aurora kinase A (Homo sapiens) (UniProt O14965); test: Inhibition of aurora A at 1 uM; procedure, shortened: as §1
T1 sequence (whole entry): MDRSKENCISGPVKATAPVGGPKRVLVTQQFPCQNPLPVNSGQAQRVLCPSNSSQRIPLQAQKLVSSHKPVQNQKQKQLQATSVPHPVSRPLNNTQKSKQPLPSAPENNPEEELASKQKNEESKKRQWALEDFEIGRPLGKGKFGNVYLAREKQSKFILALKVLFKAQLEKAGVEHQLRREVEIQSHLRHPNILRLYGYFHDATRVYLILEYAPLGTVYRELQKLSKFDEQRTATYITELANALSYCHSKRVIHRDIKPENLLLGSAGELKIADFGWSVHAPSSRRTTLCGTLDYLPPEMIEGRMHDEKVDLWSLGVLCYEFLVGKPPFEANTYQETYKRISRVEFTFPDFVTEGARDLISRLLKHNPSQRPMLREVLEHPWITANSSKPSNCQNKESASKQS

[4] = target: Protein-tyrosine kinase 6 (Homo sapiens) (UniProt Q13882); test: Inhibition of PTK6 at 1 uM; procedure, shortened: as §1
Chain of Protein-tyrosine kinase 6 (Homo sapiens) (Q13882 whole entry, looked up): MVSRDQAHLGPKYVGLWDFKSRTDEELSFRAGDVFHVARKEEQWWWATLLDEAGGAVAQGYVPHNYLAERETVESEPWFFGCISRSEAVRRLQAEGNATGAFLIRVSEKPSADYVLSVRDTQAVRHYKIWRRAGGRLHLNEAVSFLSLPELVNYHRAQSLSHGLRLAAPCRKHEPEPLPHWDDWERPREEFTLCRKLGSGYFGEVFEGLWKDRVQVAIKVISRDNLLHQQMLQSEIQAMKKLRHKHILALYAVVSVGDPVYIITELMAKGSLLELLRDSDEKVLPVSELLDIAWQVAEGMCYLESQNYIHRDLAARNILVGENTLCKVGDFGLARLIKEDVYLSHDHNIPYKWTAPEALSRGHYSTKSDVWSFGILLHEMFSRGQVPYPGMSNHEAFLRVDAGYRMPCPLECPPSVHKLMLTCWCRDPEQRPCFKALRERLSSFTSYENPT

[5] = Inhibition of basal ERK phosphorylation in human MALME-3M cells; format: cell-based
[6] = target: Tyrosine-protein kinase Fgr (Homo sapiens) (UniProt P09769); test: Inhibition of FGR at 1 uM; procedure, shortened: as §1
Chain of Tyrosine-protein kinase Fgr (Homo sapiens) (P09769 2-529 limits assumed): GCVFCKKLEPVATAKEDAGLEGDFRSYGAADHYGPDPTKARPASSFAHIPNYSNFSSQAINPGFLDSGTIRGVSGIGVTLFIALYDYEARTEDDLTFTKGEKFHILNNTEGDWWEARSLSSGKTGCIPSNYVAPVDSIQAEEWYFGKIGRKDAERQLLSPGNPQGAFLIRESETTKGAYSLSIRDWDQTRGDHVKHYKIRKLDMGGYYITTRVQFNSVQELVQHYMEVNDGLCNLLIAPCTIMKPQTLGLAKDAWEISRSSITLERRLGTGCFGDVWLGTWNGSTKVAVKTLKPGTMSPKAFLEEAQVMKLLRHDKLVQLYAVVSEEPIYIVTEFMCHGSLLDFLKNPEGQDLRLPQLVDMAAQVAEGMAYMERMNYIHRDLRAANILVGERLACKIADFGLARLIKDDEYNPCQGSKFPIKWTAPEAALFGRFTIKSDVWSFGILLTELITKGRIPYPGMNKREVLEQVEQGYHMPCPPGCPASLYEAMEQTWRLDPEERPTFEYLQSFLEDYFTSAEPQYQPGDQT

[7] = target: Receptor-type tyrosine-protein kinase FLT3 (Homo sapiens) (UniProt P36888); test: Inhibition of FLT3 at 1 uM; procedure, shortened: as §1
Chain of Receptor-type tyrosine-protein kinase FLT3 (Homo sapiens) (P36888 whole entry): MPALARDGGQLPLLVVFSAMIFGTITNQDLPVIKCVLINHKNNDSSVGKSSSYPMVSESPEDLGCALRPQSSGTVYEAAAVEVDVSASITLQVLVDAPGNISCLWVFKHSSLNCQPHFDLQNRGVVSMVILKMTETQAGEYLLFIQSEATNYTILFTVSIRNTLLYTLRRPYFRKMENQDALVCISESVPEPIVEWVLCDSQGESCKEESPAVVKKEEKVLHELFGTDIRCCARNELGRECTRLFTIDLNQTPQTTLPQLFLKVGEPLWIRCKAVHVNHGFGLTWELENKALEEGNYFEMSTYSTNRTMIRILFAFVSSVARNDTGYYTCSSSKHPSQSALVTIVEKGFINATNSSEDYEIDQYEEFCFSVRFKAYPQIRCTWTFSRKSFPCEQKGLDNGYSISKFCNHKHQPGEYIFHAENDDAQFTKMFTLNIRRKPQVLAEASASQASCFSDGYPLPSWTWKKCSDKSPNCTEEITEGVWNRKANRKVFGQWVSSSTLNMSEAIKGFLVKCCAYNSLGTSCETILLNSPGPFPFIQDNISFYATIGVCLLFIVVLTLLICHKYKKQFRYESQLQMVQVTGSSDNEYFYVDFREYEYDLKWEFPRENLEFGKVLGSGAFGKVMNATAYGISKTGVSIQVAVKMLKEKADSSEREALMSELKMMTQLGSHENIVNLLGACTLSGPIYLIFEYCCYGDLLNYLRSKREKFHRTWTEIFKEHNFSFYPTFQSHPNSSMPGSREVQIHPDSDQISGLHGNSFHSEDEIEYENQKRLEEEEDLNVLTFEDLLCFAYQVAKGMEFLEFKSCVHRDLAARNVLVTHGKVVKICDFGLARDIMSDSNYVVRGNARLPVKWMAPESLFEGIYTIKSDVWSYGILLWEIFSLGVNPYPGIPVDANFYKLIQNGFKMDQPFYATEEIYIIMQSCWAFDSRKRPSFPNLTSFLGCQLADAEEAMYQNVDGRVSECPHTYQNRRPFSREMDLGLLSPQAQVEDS

[8] = target: Tyrosine-protein kinase Lck (Homo sapiens) (UniProt P06239); test: Inhibition of LCK at 1 uM; procedure, shortened: as §1
Chain of Tyrosine-protein kinase Lck (Homo sapiens) (P06239 2-509 limits assumed): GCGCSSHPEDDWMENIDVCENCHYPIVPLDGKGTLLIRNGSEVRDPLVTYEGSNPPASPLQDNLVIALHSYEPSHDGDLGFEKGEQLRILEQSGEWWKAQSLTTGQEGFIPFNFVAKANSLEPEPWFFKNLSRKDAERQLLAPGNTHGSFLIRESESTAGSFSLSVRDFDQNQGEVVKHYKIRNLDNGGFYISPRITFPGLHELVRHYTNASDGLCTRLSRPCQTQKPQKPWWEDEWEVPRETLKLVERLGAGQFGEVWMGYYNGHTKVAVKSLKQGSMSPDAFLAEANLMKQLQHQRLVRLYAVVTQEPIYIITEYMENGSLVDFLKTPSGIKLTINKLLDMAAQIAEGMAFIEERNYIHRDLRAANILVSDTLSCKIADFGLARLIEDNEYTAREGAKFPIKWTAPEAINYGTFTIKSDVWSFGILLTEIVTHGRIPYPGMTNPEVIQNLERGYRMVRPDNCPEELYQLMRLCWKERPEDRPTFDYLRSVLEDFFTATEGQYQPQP

[9] = target: Serine/threonine-protein kinase B-raf (Homo sapiens, UniProt P15056, V600E); test: Inhibition of full length B-Raf V600E mutant
Chain of Serine/threonine-protein kinase B-raf (P15056 2-766 V600E limits assumed): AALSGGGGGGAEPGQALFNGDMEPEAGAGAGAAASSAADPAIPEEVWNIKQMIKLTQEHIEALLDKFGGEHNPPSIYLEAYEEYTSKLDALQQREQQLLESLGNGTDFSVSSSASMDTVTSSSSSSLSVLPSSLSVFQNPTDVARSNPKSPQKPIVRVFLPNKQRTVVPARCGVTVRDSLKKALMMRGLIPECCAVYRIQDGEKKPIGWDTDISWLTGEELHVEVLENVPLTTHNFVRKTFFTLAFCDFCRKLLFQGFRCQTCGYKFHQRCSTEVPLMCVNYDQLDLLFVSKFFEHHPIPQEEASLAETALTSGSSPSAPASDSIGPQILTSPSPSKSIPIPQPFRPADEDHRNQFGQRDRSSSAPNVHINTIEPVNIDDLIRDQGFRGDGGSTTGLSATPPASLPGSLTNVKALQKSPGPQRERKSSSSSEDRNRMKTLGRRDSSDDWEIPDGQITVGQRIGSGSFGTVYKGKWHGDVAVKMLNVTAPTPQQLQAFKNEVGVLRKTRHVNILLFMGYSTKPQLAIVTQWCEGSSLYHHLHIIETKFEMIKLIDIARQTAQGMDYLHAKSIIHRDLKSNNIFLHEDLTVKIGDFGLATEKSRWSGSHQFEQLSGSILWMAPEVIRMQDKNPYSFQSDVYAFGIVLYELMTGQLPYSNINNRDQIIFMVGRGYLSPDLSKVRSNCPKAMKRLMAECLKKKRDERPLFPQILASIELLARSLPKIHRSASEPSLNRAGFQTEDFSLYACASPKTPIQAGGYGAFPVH

Chain of Tyrosine-protein kinase Srms (Homo sapiens) (Q9H3Y6 whole entry): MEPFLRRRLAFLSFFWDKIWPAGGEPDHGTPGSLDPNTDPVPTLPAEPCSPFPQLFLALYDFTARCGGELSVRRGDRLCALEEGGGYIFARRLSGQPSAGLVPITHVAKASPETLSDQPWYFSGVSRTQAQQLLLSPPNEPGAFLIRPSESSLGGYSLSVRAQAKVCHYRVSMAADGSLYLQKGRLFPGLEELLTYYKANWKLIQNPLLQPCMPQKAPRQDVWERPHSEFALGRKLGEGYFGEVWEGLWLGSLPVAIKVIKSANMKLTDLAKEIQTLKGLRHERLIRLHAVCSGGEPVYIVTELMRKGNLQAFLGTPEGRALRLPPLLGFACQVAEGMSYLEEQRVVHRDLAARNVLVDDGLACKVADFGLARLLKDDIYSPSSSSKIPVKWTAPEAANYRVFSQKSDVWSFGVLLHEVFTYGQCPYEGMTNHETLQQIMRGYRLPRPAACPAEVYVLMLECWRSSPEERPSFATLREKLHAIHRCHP
Chain of Proto-oncogene tyrosine-protein kinase Src (Homo sapiens) (P12931 2-536 limits assumed): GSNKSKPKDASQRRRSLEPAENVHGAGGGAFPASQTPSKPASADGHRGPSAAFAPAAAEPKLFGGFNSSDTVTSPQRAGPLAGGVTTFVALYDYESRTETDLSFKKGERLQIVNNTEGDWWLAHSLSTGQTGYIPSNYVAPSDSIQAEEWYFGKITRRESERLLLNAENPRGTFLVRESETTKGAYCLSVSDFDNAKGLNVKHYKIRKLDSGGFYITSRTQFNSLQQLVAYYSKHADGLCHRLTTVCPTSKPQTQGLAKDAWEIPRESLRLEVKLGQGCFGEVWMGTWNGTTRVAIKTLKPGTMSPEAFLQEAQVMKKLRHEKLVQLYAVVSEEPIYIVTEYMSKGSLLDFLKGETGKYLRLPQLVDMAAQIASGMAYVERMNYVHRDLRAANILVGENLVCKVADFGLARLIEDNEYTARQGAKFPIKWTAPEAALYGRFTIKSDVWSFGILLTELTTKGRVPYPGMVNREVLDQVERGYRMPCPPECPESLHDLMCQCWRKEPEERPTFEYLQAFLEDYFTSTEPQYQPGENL

- inhibition [1]: 105%
- inhibition [2]: 52%
- inhibition [3]: 47%
- inhibition [4]: 105%
- IC50 [5]: 0.018 µM
- inhibition [6]: 101%
- inhibition [7]: 85%
- inhibition [8]: 90%
- IC50 [9]: 0.0086 µM
Structure (SMILES): COc1n[nH]c2ncc(NC(=O)c3c(F)ccc(NS(=O)(=O)N4CCCC4)c3F)cc12

Reference: ChEMBL document CHEMBL1821716, “Pyrazolopyridine inhibitors of B-RafV600E. Part 2: structure-activity relationships” (Bioorg Med Chem Lett, 2011)
